Most compounds without a hit are left out; they make up all but 3.9% or so of the library.
SR-BI HDL uptake: inhibitors of mouse SR-BI mediated HDL lipid uptake; Q61009; ldlA[mSR-BI] CHO cells, DiI-HDL uptake fluorescence, 3 h; inhibition, % at 12.5 µM; 320,000 compounds, 0.96% hits; AID 488896;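 active = mean replicate inhibition of at least 70% and a set share of replicates each scoring 70 or more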;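 also: 0% = median of neutral control wells and 100% = median of positive control wells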
FXN GAA850 act: activators of GAA850 frataxin (FXN) promoter | activation, % at 6 µM | 360,000 compounds, 0.56% hits | HEK293 lucGAA850 FXN promoter luciferase reporter, 24 h; percent of 10 µM SAHA response;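 active = activation above the average of all compounds screened plus 3 SD, cutoff fixed separately per campaign, cut at about 7.5% in these data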;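 also: 0% = DMSO wells and 100% = 10 µM SAHA wells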
ABCB6 inh 2: human ABCB6 transporter inhibition; fluorescence ratio to DMSO, % at 10 µM; 360,000 compounds, 0.19% hits; K562-ABCB6 porphyrin accumulation, flow cytometry, 1 h; stronger effect = lower value; Q9NP58;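 active = fluorescence ratio to DMSO below 75%, the collection mean minus 3 SD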;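 also: signal is porphyrin accumulated inside mitochondria; 100% equals median channel fluorescence of DMSO control wells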
SR-BI DiI-HDL act: SR-BI HDL lipid transfer activation; AID 504775; CHO ldlA[mSR-BI] cells, DiI-HDL uptake fluorescence, 3 h; 100 = double the neutral-control signal; 320,000 compounds, 0.096% hits; activation, % at 12.5 µM;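 active = mean replicate activation of at least 60% and every replicate at or above 60%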;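 also: 0% = median plate neutral-control signal and 100% = twice that signal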
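System: CHO ldlA[mSR-BI] cells / Medium: HEPES-buffered (25 mM, pH 7.4) F12 plus 0.5% BSA / Probe or stimulus: labelled HDL, 10 µg/mL / Doses: single compound concentration, delivered by pin transfer / Schedule: 3 h, 37 °C / Measured by: DiI fluorescence, bottom read / Measure: cell-associated DiI fluorescence as measure of HDL uptake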
AHR act: activates the human aryl hydrocarbon receptor. AHR-responsive luciferase reporter cells, luminescence. activation, % at 5 µM. 320,000 compounds, 2.5% hits; in the data active = activation above about 47%;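 also: 0% = vehicle wells and 100% = reference agonist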
Target sequence (P35869 whole entry, looked up): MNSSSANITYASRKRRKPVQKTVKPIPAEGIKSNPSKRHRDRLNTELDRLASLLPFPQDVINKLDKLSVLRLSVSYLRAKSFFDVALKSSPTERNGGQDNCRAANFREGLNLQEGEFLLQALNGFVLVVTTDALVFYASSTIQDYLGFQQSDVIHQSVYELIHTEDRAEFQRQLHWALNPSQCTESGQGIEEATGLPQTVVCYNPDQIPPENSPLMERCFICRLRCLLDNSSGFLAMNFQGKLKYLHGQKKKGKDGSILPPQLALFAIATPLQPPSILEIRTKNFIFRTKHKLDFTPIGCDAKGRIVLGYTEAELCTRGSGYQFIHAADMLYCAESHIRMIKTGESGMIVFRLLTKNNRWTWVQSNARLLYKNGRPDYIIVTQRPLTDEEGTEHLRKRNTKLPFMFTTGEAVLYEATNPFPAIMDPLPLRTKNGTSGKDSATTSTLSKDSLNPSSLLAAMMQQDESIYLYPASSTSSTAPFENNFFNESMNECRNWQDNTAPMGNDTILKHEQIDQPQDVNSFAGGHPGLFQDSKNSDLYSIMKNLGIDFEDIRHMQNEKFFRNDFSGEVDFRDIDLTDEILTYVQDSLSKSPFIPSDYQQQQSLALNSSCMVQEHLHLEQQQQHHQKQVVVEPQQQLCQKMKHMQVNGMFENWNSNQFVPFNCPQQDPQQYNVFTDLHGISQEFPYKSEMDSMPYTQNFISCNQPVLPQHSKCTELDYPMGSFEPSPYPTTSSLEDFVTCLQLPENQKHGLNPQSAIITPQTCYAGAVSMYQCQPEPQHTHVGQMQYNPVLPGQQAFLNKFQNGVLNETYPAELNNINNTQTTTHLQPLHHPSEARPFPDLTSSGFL
HIF activator: HIF pathway transcriptional activation; activation, % at 7.5 µM (by protocol); U2OS HRE-luciferase reporter, luminescence; normalized: DMSO 0%, desferrioxamine 100%; AID 1910; 300,000 compounds, 0.32% hits;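 active = mean activation of at least 10% of the iron chelator positive control signal, with at least half of replicates also reaching 10%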
GAA30 FXN cntr: GAA30 FXN promoter activation counter-screen; activation, % at 6 µM; HEK293 lucGAA30 FXN promoter luciferase, 24 h; DMSO = 0%, 5 µM ipriflavone = 100%; 1,900 compounds, 66% hits; shares compounds with FXN GAA850 act;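 active = mean activation above the mean of solvent-only control wells plus 3 SD, cut at about 22% in these data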;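 also: counterscreen of GAA850 promoter hits where activity marks nonselective or luminescence artifacts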
FXN GAA850 conf: confirmation of GAA850 frataxin (FXN) promoter activators | activation, % at 6 µM | shares compounds with FXN GAA850 act | 1,900 compounds, 86% hits | HEK293 lucGAA850 FXN promoter luciferase reporter, 24 h; 100% = activation by SAHA | AID 588351;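 active = mean activation above a set limit taken from the primary screen, cut at about 8% in these data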;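 also: 0% = DMSO wells and 100% = 10 µM SAHA wells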
* hit, by the source's call; / = not tested or not shown.

SMILES	SR-BI HDL uptake	FXN GAA850 act	ABCB6 inh 2	SR-BI DiI-HDL act	AHR act	HIF activator	GAA30 FXN cntr	FXN GAA850 conf
CC1(C(=O)Nc2cccc(Oc3ccccc3)c2)CCN1Cc1ccccc1OC(F)F (centres undefined)	/	1	91	/	/	/	/	/
N#Cc1ccccc1Cn1c(=O)n(Cc2ccc(C(=O)NCc3ccco3)cc2)c(=O)c2sccc21	17	12*	98	-17	-1	/	22*	7.8*
CN(C)c1ccc(-c2nnn(Cc3ccccc3Br)n2)cc1	-14	12*	98	14	7	/	70*	26*
O=C(Cn1ncc(Cl)c(Cl)c1=O)Nc1ccc2c(c1)OCO2	28	11*	91	-28	1	/	8	12*
CC(C)Cc1nnc(NC(=O)c2cc3c(s2)CCC3)s1	-11	8.2*	97	11	25	1	95*	29*
COC(=O)[C@@]1(C)[C@H]2C(=O)N(Cc3ccccc3)C(=O)[C@H]2[C@H]2CN=C(SCc3ccc(Cl)cc3)N21	0	15*	97	0	/	/	30*	11*
CC1(C)C2CCC(C2)C1(C)NC(=O)CNCC1CCCCC1 (centres undefined)	-17	10*	98	17	0	0	30*	14*
CCCCC(=O)NC(N1CCCCC1)C(Cl)(Cl)Cl (centres undefined)	24	0	110	-24	7	0	/	/
Cc1nc2sc(C(c3ccco3)N3CCN(C(c4ccccc4)c4ccccc4)CC3)c(O)n2n1 (centres undefined)	/	0	95	/	19	0	/	/
COc1cc(C2NC(=O)NC(C)=C2C(=O)OCc2ccccc2)ccc1O (centres undefined)	2	8.9*	95	-2	18	0	-3	10*
CCc1ccc(C(=O)NCC2(c3ccccc3)CCOCC2)o1	-23	7.8*	100	23	/	/	95*	25*
O=C(c1ccc(Oc2ccc(C(F)(F)F)cn2)cc1)N1CCN(c2ccccc2)CC1	-9	0	101	9	2	0	/	/
Cc1cnnc2ccc3c(no[n+]3[O-])c12	-16	1	98	16	7	0	/	/
Nc1nc(N)nc(-c2cc(O)ccc2O)n1	-17	-7	99	17	18	/	/	/
COc1ccc2nc(NC(=O)CCn3cccc3)sc2c1	31	0	91	-31	6	0	/	/
CCOC(=O)CCC(NC(=O)CCCCCCCCC(=O)NC(CCC(=O)OCC)C(=O)OCC)C(=O)OCC (centres undefined)	-19	-1	100	19	-2	0	/	/
CC1(Cc2ccccc2OC(F)(F)F)C(=O)Nc2ccc(-c3ccsc3)cc21 (centres undefined)	/	9.6*	90	/	/	/	-2	3
CCOC(=O)[C@@H](C)N(Cc1ccc(OC)cc1)S(=O)(=O)N(Cc1ccccc1)[C@H](C(=O)OC)C(C)C	-7	11*	90	7	-1	/	13	21*
COc1ccc(-n2c(C)cc(C(=O)CCl)c2C)cc1	4	8.0*	105	-4	-2	16*	-70	31*
O=C(Nc1ccc2nc(-c3cccnc3)[nH]c2c1)c1ccco1	-17	-2	102	38	-2	1	/	/
C=CCOC(=O)CCCC(=O)NC1CCCCC1	-10	1	104	10	2	0	/	/
Cc1c(-c2nc(N)nc(Nc3ccccc3F)n2)oc2ccccc12	42	14*	97	-42	-5	5	112*	48*
COC(=O)c1cccc(CC2(C)C(=O)Nc3cc(-c4ccccc4Cl)ccc32)c1 (centres undefined)	/	17*	99	/	/	/	58*	31*
C(=C\c1nc(-c2cccnc2)no1)/c1ccccc1	-6	8.7*	82	6	5	2	124*	43*
Cc1nn(-c2ccccc2Cl)c(Cl)c1/C=N/Nc1cccc(C(=O)O)c1	-46	7.8*	95	46	-8	-1	119*	41*
SMILES	SR-BI HDL uptake	FXN GAA850 act	ABCB6 inh 2	SR-BI DiI-HDL act	AHR act	HIF activator	GAA30 FXN cntr	FXN GAA850 conf
CC1CCN(C(=O)C2CCN(S(=O)(=O)c3cccc4nsnc34)CC2)CC1	6	1	102	-6	-1	0	/	/
FC(F)Oc1ccc(C2N=C(c3ccccc3)NO2)cc1 (centres undefined)	12	7.9*	98	-12	11	2	118*	41*
CC1CCCC(NC(=O)COC(=O)c2cccnc2Cl)C1C (centres undefined)	-5	1	103	5	-1	/	/	/
c1ccc(OCCCn2nnc(-c3ccc(N4CCOCC4)cc3)n2)cc1	15	8.6*	97	-15	5	0	20	8.6*
c1ccc(-c2nnc(-c3c[nH]c4ccccc34)nc2-c2ccccc2)cc1	51	0	106	-51	-17	0	/	/
Cc1cc(C(=O)CN2C(=O)NC3(CCCC3)C2=O)c(C)n1-c1ccc2c(c1)OCO2	-45	1	100	45	22	0	/	/
Cc1ccc(S(=O)(=O)NCCC(=O)N2CCN(c3cccc(Cl)c3)CC2)cc1C	29	11*	102	-29	4	0	-5	1
Cc1cc2cc(CNC(=S)NC3CCCCC3)ccc2[nH]1	-14	-1	96	14	7	0	/	/
C=CCSc1nc(N)c(NC(=O)c2ccco2)c(=O)[nH]1	-14	14*	96	14	-1	/	28*	9.8*
COc1ccc2c3n([n+]([O-])c2c1)CCN=C3c1ccc(C)cc1	-9	3	98	9	29	/	/	/
COc1cccc(CN2CCc3ccc(NC(=O)CCc4ccc(C)cc4)cc3C2)c1O	64	0	91	-64	-1	0	/	/
COC(=O)c1ccc(COc2cc(O)c3c(c2)OC(C)(C)CC3=O)cc1	31	1	96	-31	-4	0	/	/
CCc1ccc(NC2=NCC(=O)N2Cc2ccc3c(c2)OCO3)cc1	-17	-1	97	17	0	-22	/	/
COc1ccccc1/C=N/Nc1nncc2ccccc12	35	8.2*	94	-35	8	5	104*	36*
CCCC(=O)N1CCN(c2ccc(NC(=O)c3ccc4c(c3)OCCO4)cc2)CC1	/	-1	97	/	-4	-2	/	/
O=C(COC(=O)c1cc2ccccc2cc1O)Nc1ccccc1F	5	1	90	-5	20	/	/	/
Cc1cc(-c2ccc(Cl)cc2)c(C#N)c(N)n1	4	8.2*	105	-4	17	0	16	15*

Screening results deposited in PubChem by several laboratories.
